From PubChem BioAssay
S100A4 inh HTS: inhibitors of S100A4-myosin IIA peptide binding, primary screen, biochemical, fluorescence polarization, TAMRA-MyoIIA peptide; Protein S100-A4 (Homo sapiens), P26447; AID 652163, 2013; hit rate 0.14% among 360,000; inhibition, % at 10.7 µM;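 active = mean inhibition of at least 70% across replicates, with every replicate also reaching that level; inconclusive = mean inhibition reaches 70% but some replicates fall short; inactive = mean inhibition below 70%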
Target sequence (P26447 whole entry, looked up): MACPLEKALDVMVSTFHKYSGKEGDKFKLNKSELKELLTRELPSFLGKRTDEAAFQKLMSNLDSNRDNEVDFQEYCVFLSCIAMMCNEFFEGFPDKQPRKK
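Test system: S100A4 monomer protein; Medium: HEPES pH 7.2 with CaCl2, KCl, NaCl, DTT, Triton; Probe or stimulus: TAMRA-labelled myosin IIA heavy-chain peptide probe, 5 nM; Doses: one dose per compound; Times: polarization read 5 min after assay mix addition, stable 5–60 min; Benchmarks: neutral control DMSO, positive control TFP.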
AF4-AF9 inh: inhibitors of AF4 peptide binding to AF9, primary screen, biochemical, AlphaScreen, biotin-AF4 peptide, FLAG-AF9, single point; AID 651704, 2012; hit rate 0.47% among 350,000; inhibition, % at 10 µM;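 active = every replicate reaching a set inhibition limit, whatever the replicate mean, cut at about 25% in these data; inconclusive = mean inhibition reaches that limit but some replicates miss it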;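 note: 0% = plate neutral control median and 100% = total signal loss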
RAD54 branch: inhibitors of human RAD54 branch migration, primary screen, biochemical, fluorescence, single point. DNA repair and recombination protein RAD54-like (Homo sapiens), Q92698. RAD54 Holliday junction branch migration, FAM/BHQ fluorescence. inhibition, % at 10.4 µM. hit rate 0.14% among 360,000;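 active = mean normalized replicate activity at least 40 and at least half of replicates scoring 40 or more; inconclusive = only one of the two criteria met; inactive = mean below 40 and under half of replicates reaching 40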;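 note: 0% = median of neutral control wells and 100% = median of positive control wells; inhibitors cause a drop in the FAM fluorescence signal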
RAD52 inh: RAD52 DNA annealing inhibitors, primary screen, biochemical, FRET, single point, set 2; inhibition, % at 18.7 µM; recombinant RAD52 DNA annealing, FRET fluorescence; DNA repair protein RAD52 homolog (Homo sapiens), P43351; hit rate 0.46% among 360,000; AID 651710, 2012;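 active = every replicate showing at least 50% inhibition; inconclusive = mean inhibition at least 50% but not in every replicate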
dFosB activator: activators of delta FosB homodimer, primary screen, biochemical, fluorescence polarization, TAMRA-CDK5 oligo, single point; Protein FosB (Mus musculus), P13346; purified delta FosB; percent of positive-control signal above neutral wells; activation, % at 25 µM; hit rate 0.99% among 340,000;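 active = mean activation above about 17%, with every replicate also reaching it, limit read from the data, passing the limit was not always enough; inconclusive = only one of the two conditions met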
Target sequence (P13346 whole entry, looked up): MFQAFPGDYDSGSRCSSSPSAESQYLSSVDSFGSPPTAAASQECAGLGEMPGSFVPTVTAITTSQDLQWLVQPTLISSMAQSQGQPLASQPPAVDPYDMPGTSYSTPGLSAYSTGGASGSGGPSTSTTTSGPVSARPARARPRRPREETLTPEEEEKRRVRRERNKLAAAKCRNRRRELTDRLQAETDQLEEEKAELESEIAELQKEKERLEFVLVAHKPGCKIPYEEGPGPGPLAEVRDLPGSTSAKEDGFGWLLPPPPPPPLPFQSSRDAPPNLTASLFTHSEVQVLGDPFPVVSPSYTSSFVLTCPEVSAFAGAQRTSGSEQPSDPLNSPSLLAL
* = called active by the depositor; i = inactive; ? = inconclusive; . = no result shown; ! = not confirmed by another sample. An excerpt weighted towards active compounds, which were near 1.5% of everything screened.

SMILES | S100A4 inh HTS | AF4-AF9 inh | RAD54 branch | RAD52 inh | dFosB activator
CCOc1ccc(NC(=O)CN2C(=O)CCSc3ccc(S(=O)(=O)N4CCCC4)cc32)cc1 | 2.0 | 1.0 | 1.1 | -3.6 | 37.5*
C[C@@H]1CN([C@@H](C)CO)C(=O)c2cc(/C=C/c3ccccc3)cnc2O[C@H]1CN(C)Cc1ccccc1F | 33.5 | 28.2* | 3.3 | 2.1 | .
CCOC(=O)Oc1c(OC)cc(C(=O)O[C@@H]2C[C@@H]3CN4CCc5c([nH]c6cc(OC)ccc56)[C@H]4C[C@@H]3[C@H](C(=O)OC)[C@H]2OC)cc1OC | -17.5 | 6.7 | -1.9 | -38.0 | 29.3*
CO[C@@H]1CN(C)C(=O)c2cc(NS(=O)(=O)c3ccccc3)ccc2OC[C@@H](C)N(Cc2cccnc2)C[C@@H]1C | 5.9 | -0.6 | -2.2 | -0.2 | .
Cc1csc(NC(=O)CSc2ncc(-c3ccccc3)[nH]2)n1 | 0.1 | -10.2 | -5.7 | -24.0 | -5.6
Cc1ccc(-c2nn(-c3cc(N4CCNCC4)ccc3[N+](=O)[O-])c(=O)c3ccccc23)cc1 | -3.6 | 1.7 | . | -6.8 | 35.0*
COc1cccc(OCc2nnc(SCc3cc(=O)[nH]c4ccccc34)o2)c1 | 2.7 | 38.3* | . | -6.4 | -8.4
O=C(Cc1ccccc1)Nc1ccc(N2CCOCC2)cc1 | 1.0 | -0.5 | . | -0.9 | -3.9
CN1CCN(C(=O)c2cccc(-c3cc(O)c4ncccc4c3)c2)CC1 | -1.2 | . | 2.3 | 20.0 | 4.2
C=C(CN(C)C)C(=O)c1ccc(OC2OC(COC(C)=O)C(OC(C)=O)C(OC(C)=O)C2OC(C)=O)cc1 (stereo unspecified) | -6.9 | -3.8 | . | -43.8 | 21.1*
O=C(Nc1nnc(S(=O)(=O)N2CCOCC2)s1)c1ccccc1 | 1.0 | 47.1* | -12.2 | -9.7 | -5.2
Cc1noc(C)c1NC(=O)N(C)C[C@@H]1Oc2cc(C#CCC(C)C)ccc2S(=O)(=O)N([C@@H](C)CO)C[C@@H]1C | -0.6 | 27.8* | -0.9 | 8.9 | .
O=C(C[C@@H]1CC[C@@H](NC(=O)C2CCC2)[C@H](CO)O1)NC1CCCCC1 | -11.4 | -1.0 | -2.5 | -12.7 | .
Cc1noc(C)c1NC(=O)N(C)C[C@@H]1Oc2ccc(NC(=O)CCN3CCOCC3)cc2C(=O)N([C@H](C)CO)C[C@@H]1C | -1.0 | -0.8 | -1.6 | 6.0 | .
CCCNC(=O)N1CC2(CN(Cc3cccc(OC)c3)C2)c2c([nH]c3cc(OC)ccc23)[C@@H]1CO | 9.4 | 31.9* | . | 2.9 | .
N#C/C(=C/c1ccccc1[N+](=O)[O-])c1nc(C2CC2)cs1 | 6.5 | 25.8* | . | -6.2 | -8.5
CN(N=Cc1ccc([N+](=O)[O-])cc1)c1ccccn1 | 83.5* | 1.6 | -31.4 | i | .
COc1cc(-c2cc(C(=O)Nc3ccc(C)c(S(=O)(=O)N4CCOCC4)c3)c3ccccc3n2)cc(OC)c1OC | 4.9 | -1.5 | -2.0 | -12.6 | 33.4*
CC1CCN(C(=O)c2[nH]cnc2C(=O)N[C@@H](C)C(=O)OCc2ccccc2)CC1 | 138.0* | -2.4 | 3.0 | -8.7 | 1.1
C[C@H](CO)N1C[C@H](C)[C@@H](CN(C)Cc2ccc(C(=O)Nc3ccccc3N)cc2)Oc2ccc(NC(=O)Cc3cn(C)c4ccccc34)cc2CC1=O | -3.7 | 0.1 | 3.7 | 61.2* | .
Cc1ccc(C)c(NC(=O)C2CC=CCC2C(=O)O)c1 (stereo unspecified) | . | . | 1.6 | . | -2.3
COc1ccc2nc3ccccc3[n+]([O-])c2c1 | 3.6 | 4.5 | -79.1 | i | -1.9
Cc1cc2oc3c(c(=O)c2cc1C)C(c1ccc(F)cc1)N(CCCN1CCOCC1)C3=O (stereo unspecified) | -4.0 | -4.3 | -2.5 | -4.7 | ?
Cc1ccc(NC(=O)c2ncn(CCCN(CCCn3cnc(C(=O)Nc4ccc(C)c(C)c4)n3)Cc3ccc4[nH]ccc4c3)n2)cc1C | -1.1 | -1.9 | 2.4 | -30.7 | 77.0*
CN1[C@@H]2Cn3c(ccc(C4=CCCC4)c3=O)[C@H]1[C@@H](C(=O)N1CCCCC1)[C@@H]2CO | 5.8 | -1.9 | -0.4 | -19.3 | .
SMILES | S100A4 inh HTS | AF4-AF9 inh | RAD54 branch | RAD52 inh | dFosB activator
CCCSc1nc(N)c2c3c(sc2n1)CN(C)CC3 | . | . | 32.5 | . | -8.5
CCN(CC)CCNC(=O)c1cc(S(=O)(=O)N2CCc3ccccc32)cn1C | -1.9 | -2.7 | 12.8 | -5.3 | -6.2
CN(C)C(=O)c1cccc(-c2ccc3n(c2=O)C[C@H]2[C@H](CO)[C@@H](C(=O)NCC4CC4)N[C@@H]32)c1 | -1.0 | -0.5 | -9.4 | 9.0 | .
O=C(Nc1cccc(F)c1)N1C[C@@H]2N[C@H](C1)C2c1ccc(-c2ccccc2F)cc1 (stereo partly specified) | -2.5 | -1.1 | . | 63.6*! | .
C[C@@H]1CN([C@@H](C)CO)C(=O)Cc2cc(NS(=O)(=O)c3cn(C)cn3)ccc2O[C@@H]1CN(C)S(=O)(=O)c1cccs1 | 1.4 | 1.7 | 7.0 | 1.4 | .
C[C@@H]1CN([C@H](C)CO)C(=O)CCCn2cc(nn2)CO[C@@H]1CN(C)C(=O)Nc1ccc(N2CCN(C)CC2)cc1 | 9.8 | 1.8 | 1.6 | 3.2 | .
O=C(NCCCCNC(=O)C(F)(F)F)C(F)(F)F | 2.7 | 25.5* | . | -0.9 | -9.2
CO[C@H]1CC[C@H]2CCN(C)C(=O)[C@@H](C)[C@H](OC)CN(C)C(=O)c3cc(C#N)ccc3OC[C@H]1O2 | 97.9* | -1.6 | 13.0 | 0.8 | .
O=C(C[C@@H]1CC[C@@H]2[C@H](COC[C@@H](O)CN2CC2CCCC2)O1)NCc1ccc(Cl)cc1 | 9.1 | -0.7 | . | -7.4 | .
C[C@@H]1CCCCO[C@H](CN(C)Cc2ccc3c(c2)OCO3)[C@H](C)CN([C@@H](C)CO)C(=O)c2cc(NC(=O)Nc3ccc4c(c3)OCO4)ccc2O1 | -13.3 | 27.2* | 3.5 | 36.7 | .
COc1cccc(-c2ccc3c(c2)[C@@H]2[C@@H](CCN2C(=O)Nc2ccccc2OC)[C@@H](CO)N3C)c1 | -7.1 | -1.3 | 16.2 | 60.5* | .
O=C(NC[C@@H]1CC[C@@H]2[C@@H](CN2C(=O)NC2CCCC2)O1)c1ccc2c(c1)OCO2 | -85.1 | 11.9 | . | 111.9* | .
CC=Cc1ccc2n(c1=O)C[C@@H]1[C@@H](CO)[C@H](C(=O)NCc3ccc4c(c3)OCO4)[C@H]2N1C(=O)COC (mixture of isomers) | -4.0 | -2.8 | -7.9 | 1.1 | .
O=C(Cn1c(=O)c2cccn2c2ccccc21)Nc1cc(F)ccc1F | -3.6 | -7.2 | 5.0 | -60.3 | 14.2
COC(=O)C(Cc1ccccc1)NC(=O)C(CC(C)C)NC(=O)OC(C)(C)C (stereo unspecified) | . | . | . | . | -5.8
CCN(CC)CCN(C(=O)c1ccc([N+](=O)[O-])cc1)c1nc2c(OC)cccc2s1 | -5.7 | -3.9 | . | 7.8 | 2.4
O=C(C[C@H]1CC[C@H](NC(=O)C2CCOCC2)[C@H](CO)O1)NCC1CC1 | 0.1 | -2.8 | . | 8.7 | .
